According to ChEMBL document CHEMBL3108700, “Designing anti-inflammatory drugs from parasitic worms: a synthetic small molecule analogue of the Acanthocheilonema viteae product ES-62 prevents development of collagen-induced arthritis” (J Med Chem, 2013):
The source made the active and inactive calls. How the calls were made is not given here.

Tests used:
[1] = molecular target: T1, Toll-like receptor 4 (Mus musculus) (UniProt Q9QUK6); assay: Inhibition of TLR4 in BALB/c mouse BMDM assessed as downregulation of LPS-stimulated IL-12p40 level at 5 ug/ml preincubated for 18 hrs followed by LPS challenge measured after 24 hrs by ELISA relative to control
T1 sequence (whole entry): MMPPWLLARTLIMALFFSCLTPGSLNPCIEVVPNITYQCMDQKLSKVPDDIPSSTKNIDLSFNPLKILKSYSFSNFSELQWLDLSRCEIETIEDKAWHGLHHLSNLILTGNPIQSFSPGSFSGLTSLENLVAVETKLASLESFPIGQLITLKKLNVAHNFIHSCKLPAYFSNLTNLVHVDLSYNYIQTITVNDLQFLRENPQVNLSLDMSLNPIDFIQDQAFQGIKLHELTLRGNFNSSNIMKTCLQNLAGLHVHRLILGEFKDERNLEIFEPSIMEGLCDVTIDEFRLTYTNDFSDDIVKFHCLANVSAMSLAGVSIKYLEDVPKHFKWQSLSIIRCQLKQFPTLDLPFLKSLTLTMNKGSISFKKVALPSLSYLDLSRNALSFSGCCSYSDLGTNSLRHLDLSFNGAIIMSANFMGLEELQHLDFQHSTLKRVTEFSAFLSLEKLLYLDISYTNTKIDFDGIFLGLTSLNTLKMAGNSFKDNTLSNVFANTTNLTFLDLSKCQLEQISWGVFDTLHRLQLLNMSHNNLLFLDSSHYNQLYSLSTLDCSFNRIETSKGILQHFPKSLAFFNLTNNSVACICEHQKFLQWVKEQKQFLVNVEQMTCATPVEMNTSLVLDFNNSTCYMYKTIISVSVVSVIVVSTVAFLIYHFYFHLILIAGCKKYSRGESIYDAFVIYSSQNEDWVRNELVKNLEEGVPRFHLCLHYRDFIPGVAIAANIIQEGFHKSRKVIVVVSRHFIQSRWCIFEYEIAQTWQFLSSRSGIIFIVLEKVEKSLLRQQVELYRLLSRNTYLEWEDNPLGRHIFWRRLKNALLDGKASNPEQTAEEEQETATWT
Outline: (§1)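 BALB/c male bone marrow macrophages were differentiated 7 days with L929 supernatant (≥99% CD11b+/F4/80+). Cells were plated at 2 × 10^5/well in triplicate, rested overnight, and given compounds at 5 μg/mL for 18 h. They were then stimulated with 100 ng/mL S. minnesota LPS, 10 ng/mL Pam3CSK4 (BLP) or 0.01 μM CpG for 24 h. Supernatant IL-12p40 and IL-6 were measured by ELISA (sensitivity 16 pg/mL).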

TLR2/TLR6 (Mus musculus) [2] = molecular target: T2, TLR2/TLR6 (Mus musculus) (UniProt Q9QUN7+Q9EPW9); assay: Inhibition of TLR2/6 in BALB/c mouse BMDM assessed as downregulation of BLP-stimulated IL-12p40 level at 5 ug/ml preincubated for 18 hrs followed by BLP challenge measured after 24 hrs by ELISA relative to control; type: protein-complex assay; outline: as §1
[3] = molecular target: T3, Toll-like receptor 9 (Mus musculus) (UniProt Q9EQU3); assay: Inhibition of TLR9 in BALB/c mouse BMDM assessed as downregulation of CpG-stimulated IL-12p40 level at 5 ug/ml preincubated for 18 hrs followed by CpG challenge measured after 24 hrs by ELISA relative to control; outline: as §1
T3 sequence (whole entry): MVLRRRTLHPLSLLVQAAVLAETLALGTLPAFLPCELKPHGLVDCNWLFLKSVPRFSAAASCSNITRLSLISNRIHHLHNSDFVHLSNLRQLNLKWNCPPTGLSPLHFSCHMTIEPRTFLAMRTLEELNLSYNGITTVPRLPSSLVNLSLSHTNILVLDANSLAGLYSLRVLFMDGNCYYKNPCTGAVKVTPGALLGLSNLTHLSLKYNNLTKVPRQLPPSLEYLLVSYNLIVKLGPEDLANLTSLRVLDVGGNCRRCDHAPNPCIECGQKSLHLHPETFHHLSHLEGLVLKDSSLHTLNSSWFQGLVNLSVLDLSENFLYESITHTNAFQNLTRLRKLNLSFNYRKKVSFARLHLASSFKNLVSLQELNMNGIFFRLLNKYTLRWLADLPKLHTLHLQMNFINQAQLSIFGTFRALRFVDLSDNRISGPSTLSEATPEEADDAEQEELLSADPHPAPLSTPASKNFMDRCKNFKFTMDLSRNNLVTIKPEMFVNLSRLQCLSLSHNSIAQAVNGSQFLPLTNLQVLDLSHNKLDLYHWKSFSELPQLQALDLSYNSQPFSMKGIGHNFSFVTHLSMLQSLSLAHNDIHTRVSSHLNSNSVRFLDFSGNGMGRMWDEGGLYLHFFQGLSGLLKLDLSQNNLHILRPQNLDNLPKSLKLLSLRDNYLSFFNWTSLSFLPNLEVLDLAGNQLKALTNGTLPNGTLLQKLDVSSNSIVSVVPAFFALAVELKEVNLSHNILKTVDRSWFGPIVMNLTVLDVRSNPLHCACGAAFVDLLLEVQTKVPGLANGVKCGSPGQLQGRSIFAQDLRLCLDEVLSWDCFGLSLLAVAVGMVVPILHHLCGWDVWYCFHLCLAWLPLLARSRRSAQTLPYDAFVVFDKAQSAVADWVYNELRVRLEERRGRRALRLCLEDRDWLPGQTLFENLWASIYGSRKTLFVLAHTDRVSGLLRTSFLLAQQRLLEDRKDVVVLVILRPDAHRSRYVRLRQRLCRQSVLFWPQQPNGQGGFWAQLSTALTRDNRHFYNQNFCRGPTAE

[4] = molecular target: T1, Toll-like receptor 4 (Mus musculus); assay: Inhibition of TLR4 in BALB/c mouse BMDM assessed as downregulation of LPS-stimulated IL-6 level at 5 ug/ml preincubated for 18 hrs followed by LPS challenge measured after 24 hrs by ELISA relative to control; outline: as §1
[5] = molecular target: T3, Toll-like receptor 9 (Mus musculus); assay: Inhibition of TLR9 in BALB/c mouse BMDM assessed as downregulation of CpG-stimulated IL-6 level at 5 ug/ml preincubated for 18 hrs followed by CpG challenge measured after 24 hrs by ELISA relative to control; outline: as §1
TLR2/TLR6 (Mus musculus) [6] = molecular target: T2, TLR2/TLR6 (Mus musculus); assay: Inhibition of TLR2/6 in BALB/c mouse BMDM assessed as downregulation of BLP-stimulated IL-6 level at 5 ug/ml preincubated for 18 hrs followed by BLP challenge measured after 24 hrs by ELISA relative to control; type: protein-complex assay; outline: as §1

Compound	inhibition [1]	inhibition (TLR2/TLR6 (Mus musculus) [2])	inhibition [3]	inhibition [4]	inhibition [5]	inhibition (TLR2/TLR6 (Mus musculus) [6])
O=S(=O)(CCN1CCCC1)NCc1ccc(F)cc1	inactive	inactive	Active	Active	Active	inactive
CN(C)CCNC(=O)Cc1ccccc1	Active	inactive	inactive	inactive	Active	inactive
O=[N+]([O-])c1ccc(CNS(=O)(=O)CCN2CCCC2)cc1	inactive	inactive	inactive	inactive	inactive	inactive
O=[N+]([O-])c1ccc(CS(=O)(=O)NCCN2CCOCC2)cc1	inactive	inactive	inactive	inactive	inactive	inactive
O=[N+]([O-])c1ccc(CS(=O)(=O)NCCN2CCCC2)cc1	inactive	inactive	inactive	inactive	inactive	inactive
CN(C)CCCNS(=O)(=O)Cc1ccc([N+](=O)[O-])cc1	inactive	inactive	inactive	inactive	inactive	Active
CN(C)CCCS(=O)(=O)Cc1ccc(Br)cc1	inactive	inactive	inactive	Active	inactive	inactive
Cc1ccc(CS(=O)(=O)CCC[N+]2(C)CCCC2)cc1	inactive	inactive	inactive	inactive	inactive	inactive
CN(C)CCNS(=O)(=O)Cc1ccc(F)cc1	inactive	inactive	inactive	inactive	inactive	inactive
CCCNCCS(=O)(=O)c1ccccc1	inactive	Active	inactive	inactive	inactive	Active
Cc1ccc(CS(=O)(=O)CC[N+]2(C)CCCC2)cc1	Active	Active	inactive	inactive	inactive	inactive
CC[C@H](C)NCCS(=O)(=O)Cc1ccc(Br)cc1	inactive	Active	inactive	inactive	inactive	inactive
CN(C)CCS(=O)(=O)NCc1ccc(Br)cc1	inactive	inactive	inactive	inactive	inactive	inactive
O=S(=O)(CCN1CCCC1)Cc1cccc(F)c1	inactive	Active	inactive	inactive	inactive	inactive
CN(C)CCOP(=O)(O)Cc1ccc([N+](=O)[O-])cc1	inactive	inactive	inactive	inactive	inactive	inactive
O=S(=O)(CCN1CCOCC1)NCc1ccc(F)cc1	inactive	inactive	Active	Active	Active	Active
O=S(=O)(CCN1CCOCC1)NCc1ccccc1	inactive	inactive	inactive	inactive	inactive	inactive
CN(C)CCN(C)CCS(=O)(=O)NCc1ccc(Br)cc1	Active	inactive	Active	inactive	inactive	Active
O=S(=O)(CCN1CCOCC1)NCc1ccc(Br)cc1	inactive	inactive	inactive	inactive	inactive	inactive
CN1CCN(CCS(=O)(=O)c2ccccc2)CC1	inactive	inactive	inactive	inactive	inactive	inactive
O=S(=O)(CCCN1CCCC1)Cc1ccc(Br)cc1	inactive	inactive	inactive	inactive	inactive	inactive
Cc1ccc(CS(=O)(=O)CCCN2CCCC2)cc1	inactive	inactive	inactive	inactive	inactive	inactive
CC(C)NCCS(=O)(=O)c1ccccc1	inactive	Active	inactive	inactive	inactive	inactive
CN(C)CCNS(=O)(=O)Cc1ccc([N+](=O)[O-])cc1	inactive	inactive	inactive	inactive	inactive	Active
